Four compounds from ChEMBL document CHEMBL1125781, “Peptide to glycopeptide: glycosylated oligopeptide renin inhibitors with attenuated in vivo clearance properties” (J Med Chem, 1991) can be followed below.

*1 amine or outer side, *2 acyl side, *3 side chain or, on linkers, in order; H or OH if unused. Where a SMILES comes first, the peptide text is derived from it. [ ]: non-standard residue; d: D form. The star is where a group is joined. ξ: configuration not given here. X1 = CC(C)C[C@H](N[*:1])[C@@H](O)C[C@H](C(=O)[*:2])C(C)C; NH(2-picolyl-N-oxide) = [O-][n+]1ccccc1CN*; NMeH = CN[C@@H](Cc1c[nH]cn1)C(=O)O; NHCH2(2-pyridyl) = c1ccc(CN*)nc1; X2 = CC(=O)NC1C(N*)OC(CO)C(O)C1O; Ile(3ξ) = CCC(C)[C@H](N)C(=O)O; NHC(CH2OH)3 = OCC(CO)(CO)N*; X3 = OCC1OC(N*)C(O)C(O)C1O; Boc = CC(C)(C)OC(=O)*; CO = O=C([*:1])[*:2]

Format in all cases: functional, organism-based
For experiment [1], the species on record is Rattus norvegicus. As to the kind of experiment: Compound was tested for the biliary recovery dose in rats. In a few lines:
(§1)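 Anesthetized, bile duct cannulated rats given peptide by tail vein injection, 1 mg kg⁻¹ or the molar equivalent, in 3 mM citric acid/saline vehicle. Blood taken from the orbital sinus at 5 and 60 min. Serum inhibitor concentration measured by renin enzyme activity assay. Percent of recovered dose in bile and urine determined over the 3-h study period. Means, n = 4.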

For experiment [2], the species on record is Rattus norvegicus. As to the kind of experiment: Compound was tested for the urinary recovery dose in rats. The settings on record: Urine. In a few lines:
as §1

Experiment [3] concerns Rattus norvegicus. The experiment is described as follows: Serum concentration at 5 min after iv administration in bile duct cannulated rat. In a few lines: as §1
In experiment [4] the test system is Rattus norvegicus. The experiment is described as follows: Serum concentration at 60 min after iv administration in bile duct cannulated rat. In a few lines: as §1
In experiment [5] the test system is Rattus norvegicus. The experiment is described as follows: Serum concentration at 60 min after iv administration in bile duct cannulated rat. In a few lines: as §1
Experiment [6] deals with Rattus norvegicus. As to the kind of experiment: Serum concentration at 5 min after iv administration in bile duct cannulated rat. In a few lines: as §1

As for `CCC(C)[C@H](NC(=O)[C@@H](C[C@H](O)[C@H](CC(C)C)NC(=O)[C@H](Cc1c[nH]cn1)N(C)C(=O)[C@H](Cc1ccccc1)NC(=O)[C@@H]1CCCN1C(=O)[C@H](CC(=O)NC1OC(CO)C(O)C(O)C1NC(C)=O)NC(=O)OC(C)(C)C)C(C)C)C(=O)NCc1cccc[n+]1[O-]` (stereo partly specified) (Boc-D(X2)PF[NMeH][X1][Ile(3ξ)]-{NH(2-picolyl-N-oxide)}), the Recovery in the experiment listed under Rattus norvegicus [1] came to 33%; in the experiment listed under Rattus norvegicus [2], 67%. For the same compound, the Serum concentration with Rattus norvegicus [3] was 2580 nM; in the experiment on Rattus norvegicus [4], 158 nM.
Regarding `CCC(C)[C@H](NC(=O)[C@@H](C[C@H](O)[C@H](CC(C)C)NC(=O)[C@H](Cc1c[nH]cn1)N(C)C(=O)[C@H](Cc1ccccc1)NC(=O)[C@@H]1CCCN1C(=O)[C@H](CC(=O)NC1OC(CO)C(O)C(O)C1NC(C)=O)NC(=O)OC(C)(C)C)C(C)C)C(=O)NCc1ccccn1` (stereo partly specified) (Boc-D(X2)PF[NMeH][X1][Ile(3ξ)]-{NHCH2(2-pyridyl)}), the figures for the Recovery in the experiment filed under Rattus norvegicus [1] and in the experiment filed under Rattus norvegicus [2] were 76% and 24%, respectively. Also, the Serum concentration was 20 nM with Rattus norvegicus [5] and 1790 nM in the experiment with Rattus norvegicus [3].
For the compound `CCC(C)[C@H](NC(=O)[C@@H](C[C@H](O)[C@H](CC(C)C)NC(=O)[C@H](Cc1c[nH]cn1)N(C)C(=O)[C@H](Cc1ccccc1)NC(=O)[C@@H]1CCCN1C(=O)[C@H](CC(=O)NC1OC(CO)C(O)C(O)C1O)NC(=O)OC(C)(C)C)C(C)C)C(=O)NCc1ccccn1` (stereo partly specified) (Boc-D(X3)PF[NMeH][X1][Ile(3ξ)]-{NHCH2(2-pyridyl)}), the Recovery in the experiment filed under Rattus norvegicus [1] was 65%; in the experiment filed under Rattus norvegicus [2] it was 35%. The Serum concentration in the experiment on Rattus norvegicus [3] was found to be 2190 nM; in the experiment on Rattus norvegicus [4], 39 nM.
Take `CCC(C)[C@H](NC(=O)[C@@H](C[C@H](O)[C@H](CC(C)C)NC(=O)[C@H](Cc1c[nH]cn1)N(C)C(=O)[C@H](Cc1ccccc1)NC(=O)[C@@H]1CCCN1C(=O)NC(CO)(CO)CO)C(C)C)C(=O)NCc1cccc[n+]1[O-]` (stereo partly specified) ({NHC(CH2OH)3-CO}-PF[NMeH][X1][Ile(3ξ)]-{NH(2-picolyl-N-oxide)}): the Recovery was determined as 83% in the experiment filed under Rattus norvegicus [1] and 17% in the experiment listed under Rattus norvegicus [2]. In addition, the Serum concentration in the experiment with Rattus norvegicus [5] was determined as 15 nM; with Rattus norvegicus [6], 1100 nM.
